Data on ten compounds can be found in PubChem BioAssay AID1040 (The Scripps Research Institute Molecular Screening Center, 2008).

The campaign covered roughly 200,000 compounds. About 2,000 (1%) were called active.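 The calls were made as follows: active = inhibition above the campaign mean inhibition of all tested compounds plus 3 SD (cut at about 20% in these data); inactive = the rest.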 The full list was thinned out, with actives kept by preference.

Chain of Neuropeptide Y receptor type 1 (Homo sapiens) (P25929 whole entry, looked up): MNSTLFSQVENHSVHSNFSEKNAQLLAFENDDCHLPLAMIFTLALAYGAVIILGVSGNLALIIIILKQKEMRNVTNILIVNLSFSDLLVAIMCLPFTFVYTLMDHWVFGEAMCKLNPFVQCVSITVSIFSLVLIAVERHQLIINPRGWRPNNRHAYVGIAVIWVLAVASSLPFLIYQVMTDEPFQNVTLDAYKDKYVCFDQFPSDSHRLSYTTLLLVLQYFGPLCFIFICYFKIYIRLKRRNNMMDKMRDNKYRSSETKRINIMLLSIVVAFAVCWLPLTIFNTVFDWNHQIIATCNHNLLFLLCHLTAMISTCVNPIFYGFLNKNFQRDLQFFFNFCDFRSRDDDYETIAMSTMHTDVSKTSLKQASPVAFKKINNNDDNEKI

This experiment has as its target Neuropeptide Y receptor type 1 (Homo sapiens) (UniProt P25929). The experiment in a line: NPY-Y1 receptor antagonists, primary screen, cell-based (AID 1040).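 Also: 0% = DMSO wells given NPY plus isoproterenol and 100% = isoproterenol alone without NPY.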 Particulars: HEK293-CNG Y1 cells, membrane potential fluorescence; at 3.6 µM; hits give high values. The gist of the method: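 Material: HEK293 cells co-expressing NPY Y1 receptor and cyclic-nucleotide gated channel. Timing: compound incubation 1 h at room temperature, readout 45 min post-stimulation. Signal: fluorescence, membrane potential probe.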
Take `CCOC(=O)c1c(N)n(Cc2ccccc2)c2nc3ccccc3nc12`: the inhibition (as a rule, the change of the read-out against control, counted positive when it falls) is 26.8% (active).

As for `NC(=O)Cn1cc(C(=O)c2ccccc2F)c2ccccc21`, the inhibition was 4.87% (inactive).

Take `CC(C)Oc1cccc(C(=O)C2CCCN(C3CCOCC3)C2)c1` (stereo not given): the inhibition was 1.82% (inactive).

As for `CCc1nnc(NS(=O)(=O)c2ccc(N=Cc3c(O)n(-c4ccccc4)c(=O)[nH]c3=O)cc2)s1`, the inhibition was 12.6% (inactive).

Take `COc1cc(Cn2c(N)c(C(=O)NCc3ccco3)c3nc4ccccc4nc32)cc(OC)c1OC`: the inhibition is -7.12% (inactive).

Turning to `N#Cc1ccc(Cn2cc(C(=O)c3ccco3)c3ccccc32)cc1`, the inhibition was 21.4% (active).

Consider `O=C(CN1CCCC1=O)NCCc1ccccc1`, for which the inhibition is -2.4% (inactive).

For `N=c1ccccn1Cc1ccccc1`, the inhibition is -3.41% (inactive).

For the compound `COc1ccc(C(=O)C2CCCN(Cc3ccc(C)s3)C2)cc1OC` (stereo not given), the inhibition is -3.61% (inactive).

Turning to `CCOC(=O)c1c(N)n(CCN2CCOCC2)c2nc3ccccc3nc12`, the inhibition was -2.58% (inactive).
